The record followed here is ChEMBL document CHEMBL1144477, “Design, synthesis and cytotoxic properties of novel 1-[4-(2-alkylaminoethoxy)phenylcarbonyl]-3,5-bis(arylidene)-4-piperidones and related compounds” (Eur J Med Chem, 2007).

The structures appear in SMILES notation. pIC50: −log10 of the molar value.

One test has as its system HCT-15. In words: Cytotoxicity against human HCT15 cells. It counts as cell-based.
The next test concerns HCT-116. In words: Cytotoxicity against human HCT116 cells. It counts as cell-based.
The subject of the next test is KM12. In words: Cytotoxicity against human KM12 cells. It counts as cell-based.
The subject of another test is SW-620. In words: Cytotoxicity against human SW620 cells. It counts as cell-based.
In another test the test system is HCC 2998. In words: Cytotoxicity against human HCC2998 cells. It counts as cell-based.
Another test concerns K562. In words: Cytotoxicity against human K562 cells. It counts as cell-based.
A short description of test [1]: Cytotoxicity against human RPMI8226 cells. It counts as cell-based. As to conditions: RPMI-8226.
Test [2] can be described thus: Cytotoxicity against human HL60 (TB) cells. It counts as cell-based. The note with it: HL-60.
For another test, the system named is SR. In words: Cytotoxicity against human SR cells. It counts as cell-based.
Test [3] in a line: Cytotoxicity against human NCI49 cell lines. It counts as cell-based.
The nature of test [4]: Cytotoxicity against human Molt4/C8 cells. It counts as cell-based. The note with it: MOLT-4. Summed up:
(§1)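 Human Molt 4/C8 and CEM T-lymphocytes and murine L1210 cells were each exposed to at least three compound concentrations at 37 °C for 48 h. Growth inhibition was then measured, and IC50 values were derived from it.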

Another test has as its system CCRF-CEM. In words: Cytotoxicity against human CEM cells. It counts as cell-based. Summed up: as §1
A further test has as its system L1210. In words: Cytotoxicity against […] mouse L1210 cells. It counts as cell-based. Summed up:
as §1

The test system of the next test is COLO 205. In words: Cytotoxicity against human COLO205 cells. It counts as cell-based.
Another test deals with HepG2. In words: Induction of apoptosis in human HepG2 cells at 20 uM by TUNEL assay. It counts as functional. The method, boiled down:
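HepG2 cells (ATCC) were kept in DMEM with 10% fetal calf serum and penicillin G/streptomycin/amphotericin B, at 37 °C in humidified 5% CO2. Cells on chambered slides were treated with the compound; controls had no addition or DMSO only. After 48 h, cells were fixed, permeabilized and TUNEL-stained (fluorescein). Labelled apoptotic cells were counted by fluorescence microscopy and reported as a percentage.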

As for `CC[N+](C)(CC)CCOc1ccc(C(=O)N2C/C(=C\c3ccc(C)cc3)C(=O)/C(=C/c3ccc(C)cc3)C2)cc1`, the pIC50 in the test with HCT-15 is 5.03; in the test with HCT-116 it was 4.85; in the test on KM12, 5.03; in the test with SW-620 it was 4.98; with HCC 2998, 5.21; with K562, 5.87. Moreover, the pIC50 is 5.90 in test [1]; 4.93 in test [2]; 4.64 in the test with SR; 5.11 in [3]; 4.91 in [4]; 4.63 with CCRF-CEM. Further, the pIC50 in the test with L1210 is 4.73; with COLO 205, 5.05.
Regarding `Cc1ccc(/C=C2\CN(C(=O)c3ccc(OCCN4CCOCC4)cc3)C/C(=C\c3ccc(C)cc3)C2=O)cc1`, the negative-log IC50 (pIC50) with HCT-15 is 6.08; in the test on HCT-116, 5.61; in the test on KM12, 5.95; in the test on SW-620 it was 5.99; in the test on K562, 6.56; in test [1], 6.94. Further, the pIC50 was 5.96 in [2]; 6.61 in the test on SR; greater than 6.15 in [3]; 5.76 in test [4]; 5.87 with CCRF-CEM; 4.66 in the test on L1210. This compound showed a negative logarithm of the IC50 (pIC50) in the test on COLO 205 of 5.94.
Consider `CCN(CC)CCOc1ccc(C(=O)O)cc1`, for which the negative logarithm of the IC50 (pIC50) is 5.70 in the test on HCC 2998, less than 3.30 in test [4], less than 3.30 in the test on CCRF-CEM and less than 3.30 in the test with L1210.
Take `O=C1/C(=C/c2ccc(Cl)cc2)CN(C(=O)c2ccc(OCCN3CCCCC3)cc2)C/C1=C\c1ccc(Cl)cc1`: the negative-log IC50 (pIC50) in the test on HCT-15 was 4.31; in the test on HCT-116, 4.32; in the test on KM12 it was 4.72; in the test on SW-620, 5.45; with HCC 2998, 5.80; with K562 it was 5.36. Moreover, the pIC50 in test [1] was 6.12; in test [2], 4.69; with SR it was 5.64; in test [3] it was less than 4.94; in [4] it was 4.47; in the test on CCRF-CEM, 5.00. The negative-log IC50 (pIC50) was 3.99 in the test on L1210 and 4.80 in the test with COLO 205.
Consider `O=c1[nH]cc(F)c(=O)[nH]1` [FLUOROURACIL], for which the pIC50 is 5.18 in the test with HCT-15; 5.69 in the test on HCT-116; 5.10 with KM12; 4.73 with SW-620; 5.24 in the test with HCC 2998; 3.90 in the test on K562. Also, the negative-log IC50 (pIC50) in test [1] is 5.45; in test [2] it was 4.07; in the test on SR, 4.22; in test [3] it was less than 4.53; in the test with COLO 205, 5.47.
For the compound `Cc1ccc(/C=C2\CN(C(=O)c3ccc(OCCN(C)C)cc3)C/C(=C\c3ccc(C)cc3)C2=O)cc1`, the pIC50 in the test on HCT-15 was 6.04; in the test with HCT-116 it was 5.86; in the test on KM12, 6.11; in the test with SW-620, 6.25; in the test with HCC 2998, 6.64; with K562 it was 5.74. Also, the pIC50 in test [1] is 6.65; in test [2], 5.88; in the test on SR, 6.32; in test [3] it was 5.94; in test [4], 5.86; in the test with CCRF-CEM, 6.05. Besides, the results for the negative logarithm of the IC50 (pIC50) in the test with L1210 and in the test on COLO 205 were 5.15 and 5.99, respectively.
Regarding `N[C@@H](Cc1ccc(N(CCCl)CCCl)cc1)C(=O)O` [MELPHALAN], the pIC50 in the test with HCT-116 is 4.52; with KM12 it was 4.36; in the test with SW-620 it was 4.41; with HCC 2998 it was 4.38; with K562, 4.36; in [1], 4.18. For the same compound, the negative logarithm of the IC50 (pIC50) is 5.69 in test [2], 5.73 in the test on SR, 4.57 in test [3] and 4.18 in the test on COLO 205.
With `Cc1ccc(/C=C2\CN(C(=O)c3ccc(OCCN4CCCCC4)cc3)C/C(=C\c3ccc(C)cc3)C2=O)cc1`, the pIC50 in the test on HCT-15 is 5.97; with HCT-116 it was 5.80; in the test with KM12, 6.83; with SW-620, 6.47; in the test on K562, 6.23; in test [1] it was 6.91. Further, the negative-log IC50 (pIC50) in [2] is 6.03; in test [3], 5.86; in [4] it was 6.04; in the test with CCRF-CEM it was 5.94; in the test with L1210, 5.29; in the test with COLO 205 it was 5.16.
Take `O=C1/C(=C/c2ccccc2)CNC/C1=C\c1ccccc1`: the negative logarithm of the IC50 (pIC50) in the test on HCT-15 is 6.20; in the test on HCT-116 it was 6.74; in the test on KM12, 6.10; in the test on SW-620, 6.24; in the test with HCC 2998, 5.70; with K562, 6.31. In addition, the pIC50 in test [1] is 6.56; in [2], 6.44; in the test on SR, 6.68; in test [3], 5.79; in the test with COLO 205, 5.81.
As for `CC[N+](C)(CC)CCOc1ccc(C(=O)N2C/C(=C\c3ccccc3)C(=O)/C(=C/c3ccccc3)C2)cc1`, the pIC50 with HCT-15 is less than 4.30; in the test on HCT-116, less than 4.30; with KM12 it was 4.36; in the test on SW-620 it was 4.52; in the test with HCC 2998, 4.55; in the test with K562, 4.36. The pIC50 was 4.76 in test [1]; less than 4.30 in test [2]; 4.42 in the test on SR; less than 4.38 in [3]; 3.91 in test [4]; 3.96 in the test with CCRF-CEM. The values for the negative-log IC50 (pIC50) in the test with L1210 and in the test on COLO 205 were 3.80 and 4.69, respectively.
In the case of `Cl.O=C1/C(=C/c2ccc(Cl)cc2)CN(C(=O)c2ccc(OCCN3CCOCC3)cc2)C/C1=C\c1ccc(Cl)cc1`, the pIC50 was 5.66 with HCT-15; 5.14 with HCT-116; 5.64 in the test with KM12; 5.84 in the test with SW-620; greater than 8.30 in the test with HCC 2998; 5.17 with K562. The pIC50 in test [1] was 6.88; in test [2], 5.26; in test [3] it was greater than 6.25; in test [4], 4.73; in the test on CCRF-CEM it was 5.08; in the test on L1210, 4.09. The compound further registered an Activity with HepG2 of 29.25%.
Take `CN(C)CCOc1ccc(C(=O)N2C/C(=C\c3ccc(Cl)cc3)C(=O)/C(=C/c3ccc(Cl)cc3)C2)cc1`: the negative-log IC50 (pIC50) in the test with HCT-15 was 6.53; with HCT-116, 5.22; in the test on KM12 it was 5.76; in the test on SW-620, 6.68; in the test with HCC 2998, 6.58; in the test on K562 it was 6.48. The negative logarithm of the IC50 (pIC50) in [1] is 7.01; in test [2], 5.85; in the test with SR, 6.90; in test [3], 5.72; in test [4] it was 5.84; in the test with CCRF-CEM, 5.96. Moreover, the pIC50 was 5.14 with L1210 and 5.77 with COLO 205.

The pIC50 is −log10 of the IC50, conventionally taken in molar units. Higher therefore signals a low IC50.
